Measurements as given in ChEMBL document CHEMBL1122586, “Cytochrome P-455 nm complex formation in the metabolism of phenylalkylamines. 8. Stereoselectivity in metabolic intermediary complex formation with a series of chiral 2-substituted 1-phenyl-2-aminoethanes” (J Med Chem, 1984).

Key:
[1] = Apparent Michaelis-Menten constant (Km (app)) for the metabolic intermediary complex formation was reported.; type: ADME; details: read-out: Km app
In short: (§1)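 Liver microsomes from male Sprague-Dawley rats (200–240 g) pretreated with phenobarbital ip (three daily injections of 80, then 40 mg/kg on day 4), isolated by gel filtration. Incubation at 25 °C, 1 mg/mL protein, 50 mM potassium phosphate pH 7.5, 10 mM MgCl2, with substrate. Started by NADPH. ΔA455–490 per μmol P-450 versus time read by difference spectroscopy. Vmax(obsd) and Km(app) come from linear plots over a defined substrate range.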

[2] = Compound was tested for the maximal velocity of metabolic intermediary complex formation; type: ADME; in short: as §1

Row | SMILES | Km [1] | Vmax [2]
1 | CCC[C@@H](N)Cc1ccccc1.Cl | 28 µM | 5.1
2 | CCC(N)Cc1ccccc1.Cl (stereo unspecified) | 30 µM | 4
3 | CC[C@@H](N)Cc1ccccc1.Cl | 23 µM | 3.2
4 | CCCC[C@H](N)Cc1ccccc1.Cl | 21 µM | 10.5
5 | CCCC[C@@H](N)Cc1ccccc1.Cl | 16 µM | 5.7
6 | C[C@H](N)Cc1ccccc1.Cl | ~280 µM | ~ 1.6
7 | C[C@@H](N)Cc1ccccc1.Cl | ~270 µM | ~ 1.5
8 | CCC[C@H](N)Cc1ccccc1.Cl | 32 µM | 9.1
